Results: ChEMBL document CHEMBL3792381, “Amine-free melanin-concentrating hormone receptor 1 antagonists: Novel 1-(1H-benzimidazol-6-yl)pyridin-2(1H)-one derivatives and design to avoid CYP3A4 time-dependent inhibition” (Bioorg Med Chem, 2016)
In brackets after ≈: the same amount, converted by molar mass. Activity calls are given as the source filed them. The calls are words filed in the database; no cut-off is given here.

Legend:
[1] = molecular target: T1, Melanin-concentrating hormone receptor 1 (Homo sapiens, UniProt Q99705); assay: Displacement of [125I]-MCH(4 to 19) from human MCHR1 expressed in CHO cell membranes after 1 hr by liquid scintillation counting
In short: (§1)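 Membranes from CHO cells stably expressing human or rat MCHR1, prepared by homogenization and 100,000×g centrifugation, in 20 mM Tris-HCl pH 7.5 with 5 mM EDTA and protease inhibitors. Incubated with test compound and [125I]-MCH(4–19) for 1 h at room temperature. Filtered on PEI-treated GF/C filters and counted by scintillation. Nonspecific binding defined with cold MCH(1–19). IC50 from duplicate experiment.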

[2] = molecular target: Melanin-concentrating hormone receptor 1 (Rattus norvegicus, UniProt P97639); assay: Displacement of [125I]-MCH(4-19) from rat MCHR1 expressed in CHO cell membranes after 1 hr by liquid scintillation counting; in short: as §1
Rattus norvegicus [3] = assay: Anorectic effect in DIO-F344/Jcl rat assessed as cumulative food intake at 1 mg/kg, po dosed for 2 weeks and measured every 2 or 3 days relative to vehicle control; type: functional
In short: (§2)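 Male DIO-F344 rats (41 weeks old), on high-fat diet D12451 from 5 weeks of age, singly housed, given powder high-fat diet, habituated to oral dosing with tap water, grouped by day-0 food intake and body weight. Oral gavage once daily, suspended in 0.5% methylcellulose at 2 mL/kg, 1–3 h before dark onset, for 2 weeks (n = 5 or 6). Body weight taken before dosing, expressed as % of initial. Food intake every 2 or 3 days. Vehicle-treated and sibutramine-treated groups included.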

Rattus norvegicus [4] = assay: Antiobesity activity in DIO-F344/Jcl rat assessed as reduction in body weight at 1 mg/kg, po dosed for 2 weeks and measured every 2 or 3 days relative to vehicle control; type: functional; parameters: scale not given: the % may be the effect or the level left; in short: as §2
CYP3A4 = CYP3A4 (Homo sapiens, UniProt P08684); assay: Time dependent inhibition of CYP3A4 in human liver microsomes assessed as conversion of testosterone to 6beta-hydroxytestosterone by measuring remaining activity at 30 uM by UPLC analysis in presence of NADPH generating system; type: ADME; conditions: read-out: Activity
In short: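 Single-point assay: test compound at 30 µM preincubated with human liver microsomes at 37 °C in phosphate buffer pH 7.4 with an NADPH-generating system. Residual CYP3A4 activity then measured as testosterone 6β-hydroxylation by UPLC. Percent remaining = activity with preincubation (% of DMSO control) over activity without preincubation; n = 2.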

[5] = Oral bioavailability in Sprague-Dawley rat plasma at 1 mg/kg administered through cassette dosing by LC/MS/MS analysis; type: ADME, organism-based
In short: (§3)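 Male SD rats (eight weeks old), fed, cassette-dosed iv at 0.1 mg/kg or orally at 1 mg/kg as a suspension in 0.5% methylcellulose; n = 3. Plasma obtained by centrifugation of blood, deproteinized with acetonitrile, and measured by LC/MS/MS. AUC covers 0–8 h. Bioavailability, total clearance and Vss are derived from the iv and po data.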

[6] = molecular target: T1, Melanin-concentrating hormone receptor 1; assay: Antagonist activity at human MCHR1 expressed in CHO cells assessed as change in MCH(4 to 19)-stimulated Ca2+ concentration by Ca2+ mobilization assay; type: functional, cell-based
In short: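 CHO dhfr− cells stably transfected with human MCHR1 (clone 4), seeded at 20000 cells/well and cultured about 24 h. Loaded with Fluo4 calcium dye for 30 min at 37 °C. Test compound in 10 mM HEPES pH 7.4 buffer with 0.1% BSA added, then MCH(4–19) at 2 nM final. Fluorescence read every 2 s; inhibition rate (%) taken relative to ligand-alone and DMSO-alone wells.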

[7] = Total clearance in Sprague-Dawley rat plasma at 0.1 mg/kg, iv administered through cassette dosing by LC/MS/MS analysis; type: ADME, organism-based; in short: as §3
[8] = Volume of distribution in steady state in Sprague-Dawley rat plasma at 0.1 mg/kg, iv administered through cassette dosing by LC/MS/MS analysis; type: ADME, organism-based; conditions: read-out: Vdss; in short: as §3
[9] = Cmax in Sprague-Dawley rat at 1 mg/kg, po administered through cassette dosing by LC/MS/MS analysis; type: ADME, organism-based; parameters: dose 1 mg/kg, route oral; conditions: in vivo; in short: as §3
[10] = Tmax in Sprague-Dawley rat plasma at 1 mg/kg, po administered through cassette dosing by LC/MS/MS analysis; type: ADME, organism-based; in short: as §3
[11] = AUC( 0 to 8 hrs) Sprague-Dawley rat plasma at 1 mg/kg, po administered through cassette dosing by LC/MS/MS analysis; type: ADME, organism-based; parameters: dose 1 mg/kg, time < 8 hr, route oral; in short: as §3
Rattus norvegicus [12] = assay: Anorectic effect in DIO-F344/Jcl rat assessed as inhibition of food intake at 3 mg/kg, po administered 2 hrs before onset of dark period for 2 days; type: functional; parameters: scale not given: the % may be the effect or the level left
In short: (§4)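 Male DIO-F344/Jcl rats, 45 weeks old, on high-fat diet from 5 weeks of age, singly housed on powdered high-fat diet and habituated to oral dosing with tap water. Grouped by day-0 food intake and body weight. Dosed orally once daily, suspended in 0.5% methylcellulose at 2 mL/kg, 2 h before dark onset, for 2 days; n = 6. Cumulative 2-day food intake is expressed relative to the vehicle group.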

Rattus norvegicus [13] = assay: Anorectic effect in DIO-F344/Jcl rat assessed as inhibition of food intake at 10 mg/kg, po administered 2 hrs before onset of dark period for 2 days; type: functional; parameters: scale not given: the % may be the effect or the level left; in short: as §4
Rattus norvegicus [14] = assay: Anorectic effect in orally dosed DIO-F344/Jcl rat assessed as inhibition of food intake administered 2 hrs before onset of dark period for 2 days; type: functional, organism-based; in short: as §4
Rattus norvegicus [15] = assay: Antiobesity activity in DIO-F344/Jcl rat assessed as reduction in body weight at 3 mg/kg, po dosed for 2 weeks and measured every 2 or 3 days relative to vehicle control; type: functional; parameters: scale not given: the % may be the effect or the level left
In short: (§5)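 DIO-F344 rats, 41 weeks old, habituated and grouped as for the 2-day study. Dosed orally once daily for 2 weeks in 0.5% methylcellulose at 2 mL/kg, 1–3 h before dark onset, after weighing; n = 5 or 6. Food intake measured every 2 or 3 days; body weight change expressed as percent of initial weight; sibutramine was the positive control.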

Rattus norvegicus [16] = assay: Antiobesity activity in DIO-F344/Jcl rat assessed as reduction in body weight at 10 mg/kg, po dosed for 2 weeks and measured every 2 or 3 days relative to vehicle control; type: functional; parameters: scale not given: the % may be the effect or the level left; in short: as §5
Rattus norvegicus [17] = assay: Anorectic effect in DIO-F344/Jcl rat assessed as cumulative food intake at 3 mg/kg, po dosed for 2 weeks and measured every 2 or 3 days relative to vehicle control; type: functional; in short: as §5
Rattus norvegicus [18] = assay: Anorectic effect in DIO-F344/Jcl rat assessed as cumulative food intake at 10 mg/kg, po dosed for 2 weeks and measured every 2 or 3 days relative to vehicle control; type: functional; in short: as §5
[19] = Solubility of compound at pH 6.8; type: physicochemical; conditions: buffer
Plasma = assay: Free plasma concentration in DIO-F344/Jcl rat at 10 mg/kg, po; type: ADME, organism-based; conditions: in vivo
In short: (§6)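 Trough plasma concentration taken in the 2-week repeated oral dosing study in DIO-F344 rats. Unbound concentration obtained from total concentration and the unbound fraction in DIO rat plasma.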

[20] = Fraction unbound in po dosed DIO-F344/Jcl rat plasma; type: ADME, organism-based
Rattus norvegicus [21] = assay: Trough plasma concentration in DIO-F344/Jcl rat at 10 mg/kg, po; type: ADME, organism-based; conditions: in vivo, read-out: Cmin; in short: as §6
[22] = Ratio of drug level in brain to plasma in po dosed DIO-F344/Jcl rat; type: ADME, organism-based; conditions: brain and plasma, read-out: BPR
Mus musculus [23] = assay: Antiobesity activity in MCHR1-deficient mouse assessed as reduction in body weight at 10 and 30 mg/kg, po dosed for 3 days; type: functional, organism-based
In short: (§7)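 Male MCHR1-deficient and wild-type littermate mice, 27 weeks old, on high-fat diet from 7 weeks of age, housed individually and acclimated to tap-water dosing. Grouped by food intake from day −4 to day −1 and by day −1 body weight. Dosed orally once daily for 3 days in 0.5% methylcellulose at 10 mL/kg; n = 6. Body weight change and cumulative food intake measured over the 3 days.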

Mus musculus [24] = assay: Antiobesity activity in wild-type litter mate mouse assessed as reduction in body weight at 10 and 30 mg/kg, po dosed for 3 days; type: functional, organism-based; in short: as §7
Mus musculus [25] = assay: Anorectic effect in MCHR1-deficient mouse assessed as reduction in food intake at 10 and 30 mg/kg, po dosed for 3 days; type: functional, organism-based; in short: as §7
Brain = assay: Drug uptake in po dosed DIO-F344/Jcl rat brain; type: ADME, organism-based; conditions: in vivo

T1 sequence (Q99705 whole entry): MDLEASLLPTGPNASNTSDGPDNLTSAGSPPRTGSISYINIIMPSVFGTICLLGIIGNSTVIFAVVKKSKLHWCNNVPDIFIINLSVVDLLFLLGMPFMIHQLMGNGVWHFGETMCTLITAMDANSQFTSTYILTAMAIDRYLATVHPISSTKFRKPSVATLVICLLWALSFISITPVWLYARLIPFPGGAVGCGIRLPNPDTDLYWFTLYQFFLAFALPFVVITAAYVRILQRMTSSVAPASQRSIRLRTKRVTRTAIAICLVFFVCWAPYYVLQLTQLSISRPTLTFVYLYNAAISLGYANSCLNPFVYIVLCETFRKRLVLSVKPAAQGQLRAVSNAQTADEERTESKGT
Sequence of CYP3A4 (P08684 whole entry): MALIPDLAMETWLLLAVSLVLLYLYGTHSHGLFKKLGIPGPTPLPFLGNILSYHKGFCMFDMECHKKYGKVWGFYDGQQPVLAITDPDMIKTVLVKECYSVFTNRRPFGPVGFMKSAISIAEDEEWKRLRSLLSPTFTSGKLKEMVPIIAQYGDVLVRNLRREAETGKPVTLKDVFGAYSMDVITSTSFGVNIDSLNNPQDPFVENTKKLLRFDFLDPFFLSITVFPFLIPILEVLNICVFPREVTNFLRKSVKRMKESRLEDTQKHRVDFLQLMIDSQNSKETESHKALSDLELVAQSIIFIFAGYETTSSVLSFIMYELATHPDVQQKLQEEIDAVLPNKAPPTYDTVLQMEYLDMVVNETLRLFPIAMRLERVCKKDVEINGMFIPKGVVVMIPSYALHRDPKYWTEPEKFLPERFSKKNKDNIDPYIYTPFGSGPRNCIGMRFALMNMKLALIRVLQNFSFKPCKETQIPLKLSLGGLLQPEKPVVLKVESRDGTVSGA
Sequence of Melanin-concentrating hormone receptor 1 (Rattus norvegicus, UniProt P97639) (P97639 whole entry): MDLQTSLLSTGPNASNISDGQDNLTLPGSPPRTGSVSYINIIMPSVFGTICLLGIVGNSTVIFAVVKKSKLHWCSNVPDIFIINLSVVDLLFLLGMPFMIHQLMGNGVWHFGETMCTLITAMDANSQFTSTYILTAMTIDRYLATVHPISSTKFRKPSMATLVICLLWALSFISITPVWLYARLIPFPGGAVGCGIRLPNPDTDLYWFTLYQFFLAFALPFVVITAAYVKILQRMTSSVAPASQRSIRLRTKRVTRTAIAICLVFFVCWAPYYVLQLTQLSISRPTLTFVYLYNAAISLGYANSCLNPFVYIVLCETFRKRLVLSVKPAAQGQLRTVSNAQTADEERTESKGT

## Cc1c(C2CC2)nc2cnc(-n3ccc(OCc4ccc(Cl)cc4)cc3=O)cn12
[1]
  IC50: 44 nM

## Cc1nc2ccc(-n3ccc(OCc4ccc(F)cc4)cc3=O)cc2n1C
[1]
  IC50: 77 nM
[2]
  IC50: 65 nM

## Cc1c(C2CC2)nc2ccc(-n3ccc(OCc4ccc(Cl)cc4)cc3=O)nn12
[1]
  IC50: 380 nM

## CCn1c(C2CC2)nc2ccc(-n3ccc(OCc4ccc(Cl)cc4)cc3=O)cc21
[1]
  IC50: 37 nM
[2]
  IC50: 34 nM

## Cn1c(CC(C)(C)C)nc2ccc(-n3ccc(OCc4ccc(F)cc4)cc3=O)cc21
[1]
  IC50: > 1000 nM
[2]
  IC50: > 1000 nM

## CCCc1nc2ccc(-n3ccc(OCc4ccc(F)cc4)cc3=O)cc2n1C
[1]
  IC50: 34 nM
[2]
  IC50: 39 nM

## CC(C)CC(N(C)C)C1(c2ccc(Cl)cc2)CCC1 (stereo not given) [SIBUTRAMINE]
Rattus norvegicus [3]
  Activity: 18.7%
Rattus norvegicus [4]
  Activity: 3.1%

## Cn1c(C2CC2)nc2ccc(-n3ccc(OCc4cccc(Cl)c4)cc3=O)cc21
[1]
  IC50: 100 nM
[2]
  IC50: 72 nM

## Cn1c(C2CC2)nc2ccc(-n3ccc(OCc4cc(C(F)(F)F)cs4)cc3=O)cc21
[1]
  IC50: 34 nM
[2]
  IC50: 17 nM
CYP3A4
  activity at 30 µM: 87%

## Cn1c(C2CC2)nc2ccc(-n3ccc(OCc4ccccc4)cc3=O)cc21
[1]
  IC50: 45 nM
[2]
  IC50: 43 nM

## Cn1c(C2CC2)nc2ccc(-n3ccc(OCc4cc(Cl)cs4)cc3=O)cc21
[1]
  IC50: 17 nM
[2]
  IC50: 18 nM
CYP3A4
  activity at 30 µM: 25%

## Cn1c(C2CC2)nc2ccc(-n3ccc(OCc4ccc(Cl)s4)cc3=O)cc21
[5]
  bioavailability: 23%
[6]
  IC50: 24 nM
[7]
  clearance: 7.5 mL/min/kg
[8]
  Vd: 0.92 L/kg
[9]
  Cmax: 165 ng/mL
[10]
  Tmax: 1 h
[11]
  AUC(0-t) at 8 h: 515 ng·h/mL
Rattus norvegicus [12]
  Activity: 11.6%
Rattus norvegicus [13]
  Activity: 36.5%
Rattus norvegicus [14]
  Activity: Dose-dependent effect
Rattus norvegicus [15]
  Activity: 2.2%
Rattus norvegicus [16]
  Activity: 4.1%
Rattus norvegicus [17]
  Activity: 11.6%
Rattus norvegicus [18]
  Activity: 20.9%
[19]
  solubility: 2.3 µg/mL (≈ 5.58 µM)
Plasma
  Cp(f): 15.8 nM
[20]
  fraction unbound: 0.02
Rattus norvegicus [21]
  concentration: 790 nM
[22]
  Kp: 0.5
Mus musculus [23]
  Activity: inactive
Mus musculus [24]
  Activity: Dose-dependent effect
Mus musculus [25]
  Activity: Dose-dependent effect
Brain
  Drug uptake: Active
[1]
  IC50: 19 nM
[2]
  IC50: 11 nM
CYP3A4
  activity at 30 µM: 83%

## CCc1nc2ccc(-n3ccc(OCc4ccc(F)cc4)cc3=O)cc2n1C
[1]
  IC50: 48 nM
[2]
  IC50: 38 nM

## Cn1c(C2CC2)nc2ccc(-n3ccc(OCc4csc(C(F)(F)F)c4)cc3=O)cc21
[1]
  IC50: 41 nM
[2]
  IC50: 29 nM
CYP3A4
  activity at 30 µM: 96%

## Cn1c(C2CC2)nc2ccc(-n3ccc(OCc4ccc(F)cc4)cc3=O)cc21
[1]
  IC50: 40 nM
[2]
  IC50: 28 nM
